Here are results for 46 variants from the RNAGym collection of RNA variant scans (doi:10.1038/s41586-018-0170-7).

The chains are these.
B1: tRNA (parent)
chain: GUUCCGUUGGCGUAAUGGUAACGCGUCUCCCUCCUAAGGAGAAGACUGCGGGUUCGAGUCCCGUACGGAACG

Variants of B1 are the subject of the data set. In words: yeast fitness, log relative to wild type (ln ratio); higher = fitter; tRNA-Arg(CCU), competitive growth, 37 C, 1 M NaCl. The procedure, abridged:
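Two independent transformations put a combinatorial tRNA-Arg(CCU) variant library on a HIS3 centromeric plasmid into BY4742 lacking the chromosomal gene. Pools were grown in SC-HIS at 30 °C for 4 generations, then in SC-HIS 1M NaCl at 37 °C for ~6.5 generations (~26.5 h), with three outputs taken per input. Fitness compares a genotype's generations with the wild type's as a natural log ratio. Those generations are OD-scaled log2 output/input frequencies, inverse-variance weighted across replicates, from 125 bp paired-end Illumina counts.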
As for U2G G6A C27U C46U C66U A69G A70U, the “yeast fitness (ln)” value was -0.0313.

On to G6U C27U C46U C66U A69G A70U, for which the “yeast fitness (ln)” value is -0.308.

On to G1A U2G C27U C46U C66A A70U, for which the “yeast fitness (ln)” value was -0.138.

For U2C G6U A43C C46U A69G A70U C71U, the “yeast fitness (ln)” value is -0.393.

Regarding G6A A43C C46U C66U C71U, the “yeast fitness (ln)” value was -0.12.

As for G1A U2G A43C C46U C66U A70U, the “yeast fitness (ln)” value was -0.141.

For U2G G6A A43C C46U C66A, the “yeast fitness (ln)” value is -0.141.

With G1A U2G G6U C27U A43C C46U A70G C71U, the “yeast fitness (ln)” value is -0.426.

For the variant G1A G6U A43C C66U C71U, the “yeast fitness (ln)” value was -0.333.

With G1A U2C A43C C46U A70G C71U, the “yeast fitness (ln)” value is -0.00628.

Take U2C G6A A43C C66A A70U C71U: the “yeast fitness (ln)” value was -0.261.

In the case of G1A C46U A69G C71U, the “yeast fitness (ln)” value was -0.00219.

On to C66U A69G A70G, for which the “yeast fitness (ln)” value is -0.0718.

On to G6U A43C C46U A69G A70U C71U, for which the “yeast fitness (ln)” value was -0.438.

Regarding G6U C46U A70G, the “yeast fitness (ln)” value is -0.284.

As to G1A U2C C27U A43C C46U A69G C71U, the “yeast fitness (ln)” value is -0.167.

On to U2C C27U C66U A70U, for which the “yeast fitness (ln)” value was -0.113.

Take G1A G6U C46U A70G C71U: the “yeast fitness (ln)” value was -0.227.

Turning to G1A G6A C46U C66U A69G, the “yeast fitness (ln)” value was -0.423.

U2C A43C C46U C66U A70G: the “yeast fitness (ln)” value was -0.0311.

Consider C27U A43C C46U A70G, for which the “yeast fitness (ln)” value was -0.0288.

Turning to G1A U2G G6U C27U A70U C71U, the “yeast fitness (ln)” value was -0.305.

Consider G1A G6U C27U C66U A70U C71U, for which the “yeast fitness (ln)” value was -0.461.

With U2G G6U A70U, the “yeast fitness (ln)” value is -0.0383.

As to G1A C27U A43C C66A A69G A70G, the “yeast fitness (ln)” value is -0.279.

For U2C G6U C27U C66A A70G, the “yeast fitness (ln)” value was -0.0277.

As to G1A U2C C27U A70U, the “yeast fitness (ln)” value is -0.0826.

Turning to U2G A43C, the “yeast fitness (ln)” value was -0.0825.

As for G1A G6U C27U C46U A69G A70U, the “yeast fitness (ln)” value is -0.299.

On to U2G G6U A43C C66A A69G A70G C71U, for which the “yeast fitness (ln)” value was -0.315.

As to G1A U2G G6A C27U A43C C66U A69G A70U C71U, the “yeast fitness (ln)” value is -0.489.

Take U2C G6A C27U C46U C66A A69G A70G C71U: the “yeast fitness (ln)” value was -0.188.

For U2C G6U C46U A70U C71U, the “yeast fitness (ln)” value is -0.0786.

U2C G6U C27U A43C C46U A69G A70G: the “yeast fitness (ln)” value was -0.227.

Regarding G1A U2C A43C C46U A69G A70U, the “yeast fitness (ln)” value was -0.0156.

Regarding U2C C27U A43C C66U A70U, the “yeast fitness (ln)” value is -0.135.

Consider G1A A43C C46U C66A A69G A70U C71U, for which the “yeast fitness (ln)” value is -0.36.

Consider G1A U2G G6A C46U A70G C71U, for which the “yeast fitness (ln)” value is -0.245.

Consider G6A C46U C66U C71U, for which the “yeast fitness (ln)” value was -0.0146.

For the variant U2G G6U C46U C66A A69G A70U C71U, the “yeast fitness (ln)” value was -0.646.

Turning to G1A U2C G6A A43C C46U C66U A70U C71U, the “yeast fitness (ln)” value is -0.402.

As to U2G G6A C27U A43C C46U C66A C71U, the “yeast fitness (ln)” value was -0.283.

As to G1A U2G G6A C46U C66U, the “yeast fitness (ln)” value is -0.13.

With U2C C27U C46U A70U, the “yeast fitness (ln)” value is -0.0474.

In the case of U2G C27U A43C C66A A69G A70U C71U, the “yeast fitness (ln)” value was -0.477.

As for G1A G6A A43C C46U C66U A69G C71U, the “yeast fitness (ln)” value was -0.252.
